Compound activity deposited in PubChem BioAssay by Sanford-Burnham Center for Chemical Genomics.
Sampled rows, rich in hits. Any-hit rate of the full collection: about 0.72%.
hIAP block = blocks human intestinal alkaline phosphatase | P09923 | purified IAP, CDP-Star luminescence, 30 min | inhibition, % at 10 µM | hit rate 0.12% among 330,000 | AID 2544;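 active = inhibition reaching a set limit with compound at 10 µM in the primary screen, cut at about 35% in these data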
Target sequence (P09923 whole entry, looked up): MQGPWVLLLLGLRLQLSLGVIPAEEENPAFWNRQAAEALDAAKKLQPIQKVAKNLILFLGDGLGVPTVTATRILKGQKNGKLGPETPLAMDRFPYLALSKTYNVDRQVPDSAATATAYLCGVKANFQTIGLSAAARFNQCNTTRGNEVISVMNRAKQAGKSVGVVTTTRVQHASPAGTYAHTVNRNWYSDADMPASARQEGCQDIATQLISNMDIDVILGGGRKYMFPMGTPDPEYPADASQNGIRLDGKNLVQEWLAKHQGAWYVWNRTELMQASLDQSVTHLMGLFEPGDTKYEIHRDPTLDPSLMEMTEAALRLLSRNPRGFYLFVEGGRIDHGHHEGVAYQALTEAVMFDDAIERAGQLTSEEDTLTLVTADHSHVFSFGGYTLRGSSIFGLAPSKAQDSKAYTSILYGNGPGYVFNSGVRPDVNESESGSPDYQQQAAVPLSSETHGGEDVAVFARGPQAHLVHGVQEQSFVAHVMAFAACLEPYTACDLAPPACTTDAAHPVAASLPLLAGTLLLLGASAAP
bIAP inhibitor = blocks bovine intestinal alkaline phosphatase activity | purified bovine IAP, CDP-star luminescence, 30 min | inhibition, % at 20 µM | 190,000 tested, under 10 active | AID 1019;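 active = over 50% inhibition of intestinal alkaline phosphatase at 20 µM in the single-dose screen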
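Assay system – bovine IAP enzyme · Quantity – bovine IAP at 1/65,000,000 final dilution · Detection – CDP-star luminescence signal · Times – 30 min reaction at room temperature · Also added – CDP-star substrate at 30 µM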
bIAP activator = intestinal alkaline phosphatase (bovine) activation | hit rate 0.17% among 200,000 | AID 1016 | purified bovine IAP, CDP-star luminescence, 30 min; active compounds read high; fold of DMSO-control signal, blank-subtracted | activation factor at 20 µM;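 active = activation factor of 2 or more at 20 µM, a signal rise over negative controls twice the positive control's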
mIAP inh = blocks mouse intestinal alkaline phosphatase. purified mouse IAP, CDP-Star luminescence, 30 min. inhibition, % at 10 µM. hit rate 0.2% among 330,000. AID 2806;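 active = inhibition of at least 40% at 10 µM in the primary screen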
mIAP activ = increases mouse intestinal alkaline phosphatase activity | muIAP, CDP-Star luminescence, 30 min; active compounds read high; 1 = vehicle-only enzyme signal, 0 = enzyme-free wells | activation factor at 10 µM | hit rate 0.24% among 330,000 | AID 2805;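 active = activation factor of at least 2 at 20 µM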
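also added = chemiluminescent substrate CDP-Star | test system = mouse IAP enzyme | signal = chemiluminescence readout | compound = DMSO-dissolved test compounds | incubation = 30 min at room temperature | benchmarks = DMSO wells, no-enzyme wells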
hIAP activ = human IAP activation; purified human IAP, CDP-Star luminescence, 30 min; active compounds read high; 1 = vehicle-only enzyme, 0 = enzyme-free background; activation factor at 10 µM; hit rate 0.16% among 330,000; AID 2524;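 active = activation factor of the enzyme at least 2-fold when tested at 20 µM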
hIAP act conf = human IAP activation confirmation; purified IAP, CDP-Star luminescence, 30 min; active compounds read low; activation (%Activity, negative = activation), % at 8.3 µM; hit rate 10% among 880; shares compounds with hIAP activ;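 active = at least twofold enzyme activation in any of six single-dose repeats, which the averaged readout prints as negative percent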
Numbers stand for hits; – = inactive; · = not tested or not shown; + = active, no number.

SMILES	hIAP block	bIAP inhibitor	bIAP activator	mIAP inh	mIAP activ	hIAP activ	hIAP act conf
Cc1cc(=O)[nH]c(-n2[nH]c3c(c2=O)CCCC3)n1	–	–	–	–	–	2.33	–
Cc1ccc(S(=O)(=O)NNC(=O)C(=O)NNc2ccccn2)cc1	–	–	–	–	–	3.09	–
COc1cccc(C2c3c(-c4ccccc4O)n[nH]c3C(=O)N2Cc2ccco2)c1 (stereo not drawn)	–	·	·	–	–	2.1	–
COc1ccc(NC(=O)NN2CCN(C)CC2)cc1OC	–	·	·	–	–	–	·
Clc1nnc(Cl)c2c1ncn2Cc1ccccc1	–	·	·	–	–	–	·
Cc1ccc(CN(C)c2ccc(S(=O)(=O)N3CCCC3)cn2)cc1	36	·	·	–	–	–	–
Cc1ccc(S(=O)(=O)N(C)c2ccc(OC(C)C(=O)N(C)c3ccccc3)cc2)cc1 (stereo not drawn)	–	·	·	–	–	–	·
COc1cc(NC(=O)COc2ccc(-n3cnnn3)cc2)cc(OC)c1OC	–	·	·	–	–	–	·
O=C(CSc1nnc(Cc2ccccc2)n1-c1ccccc1)NNC(=O)Cc1ccccc1	–	–	–	–	–	2.1	–
CC(C)C(C)NC(=O)COC(=O)C1CCN(S(=O)(=O)c2ccc3c(c2)OCCO3)CC1 (stereo not drawn)	–	·	·	–	–	–	·
Cc1nc(C(F)(F)F)ccc1C(=O)N1CCCCC1	–	·	·	–	–	–	·
CCN1/C(=C/c2ccc3ccccc3[n+]2CC)C=Cc2ccccc21	36	·	–	–	–	–	–
Cc1ccn2cc(-c3ccc(O)c(O)c3)nc2c1	40	·	·	–	–	–	–
O=C(NCc1ccccn1)C(=O)Nc1nc(-c2ccccc2)cs1	–	·	·	–	–	2.2	–
O=C(CN1C(=O)c2ccccc2S1(=O)=O)NCc1cccs1	45	·	·	–	–	–	–
CC(C)(C)[C@@H]1COC(=O)[C@H](Cc2ccc(F)cc2)C/C=C\C[C@H](CC(=O)N(CCO)Cc2ccccc2)C(=O)N1	–	·	·	–	–	–	·
COc1ccc(CC(NC(C)=O)C(=O)NC2CCN(C(=O)NCc3ccccc3)CC2)cc1 (stereo not drawn)	36	–	–	–	–	–	–
Cc1ccc(NS(=O)(=O)c2ccc(NC(=O)C3CC3)cc2)c(C)c1	36	·	·	–	–	–	–
COc1cc(CSc2ncn[nH]2)c(OC)cc1CSc1ncn[nH]1	–	–	–	–	–	2.71	–
Nc1c(C(=O)Nc2ccc(Br)cc2)sc2nc(-c3ccco3)ccc12	–	–	–	–	–	–	·
C[C@H](CO)N1C[C@H](C)[C@@H](CN(C)C)Oc2c(NS(=O)(=O)c3ccccc3)cccc2C1=O	–	·	·	–	–	–	·
Oc1ccc(N=Nc2c(O)ccc3ccccc23)cc1	45	–	–	–	–	–	-92
COc1cccc(NC(=O)CN(C)C(C)C(=O)NC(C)c2ccc(Cl)cc2Cl)c1 (stereo not drawn)	–	·	·	–	–	–	·
COc1cccc(/C=C2/SC(=S)N(CC(=O)NNC(=O)c3ccccc3O)C2=O)c1	–	·	·	–	–	–	·
Cc1cccc2cc(/C=N/NC(=O)c3ccccc3O)c(Cl)nc12	–	–	–	–	–	–	·
SMILES	hIAP block	bIAP inhibitor	bIAP activator	mIAP inh	mIAP activ	hIAP activ	hIAP act conf
CCOC(=O)c1cnc(-n2nc(C)cc2C)nc1NNc1nc(C)cc(C)n1	–	·	·	–	–	–	–
Cc1ccc(Cl)cc1NC(=O)C(=O)N/N=C/c1ccc2c(c1)OCO2	–	·	·	–	–	2.16	–
CCCC1=NN2C(=N)/C(=C\c3cc(C)n(Cc4ccccc4)c3C)C(=O)N=C2S1	–	·	·	–	–	–	·
O=C1CC(c2ccccc2)c2c(O)cc(O)cc2O1 (stereo not drawn)	–	–	–	–	–	–	·
CC(=O)Nc1nc(-c2cccc3ccccc23)cs1	–	·	·	–	–	–	·
COC(=O)c1ccccc1NC(=O)Nc1ccc2c(c1)OCO2	–	–	–	–	–	–	·
Cc1ccc(NS(=O)(=O)c2ccc(NC(=O)c3cccs3)cc2)c(C)c1	–	–	–	–	–	–	·
COC(=O)CN1C(=O)C(O)(CC(=O)c2ccc(C)cc2)c2ccccc21 (stereo not drawn)	37	–	–	–	–	–	–
NC1=NC(=O)/C(=C\c2ccc(-c3ccc(Cl)cc3)o2)S1	–	·	·	–	–	–	·
COC(=O)[C@H](CC(C)C)N1Cc2cc(OC)cc(OC)c2-c2ccccc2S1(=O)=O	·	·	·	–	–	·	·
Nc1c(C(=O)CSc2nnc(-c3ccccc3)o2)c(=O)[nH]c(=O)n1C1CC1	–	·	·	–	–	–	·
O=C(N/N=C/c1ccc(O)c(O)c1)c1cc(-c2ccccc2)nc2ccccc12	78	·	·	–	–	–	–
Oc1ccc(-c2cn3ccccc3n2)cc1O	49	·	·	–	–	–	–
COC1=CC(=Cc2c(N)n3nc(CC(=O)N4CCOCC4)sc3nc2=O)C=C(OC)C1=O	42	·	·	–	–	–	–
O=C(CCc1ccccc1)Nc1ccnn1C1CCN(C/C=C/c2ccccc2)CC1	–	·	·	–	–	–	·
O=C(CCCN1C(=O)/C(=C\c2ccccc2)SC1=S)Nc1ccc(O)cc1C(=O)O	–	·	·	–	–	–	·
CCc1nnc(NC(=O)CSc2nnc(C)c(=O)n2N)s1	46	·	·	–	–	–	–
COc1cc(C(=O)NC(=S)NNC(=O)c2cnccn2)cc(OC)c1OC	–	–	–	–	–	2.16	–
O=C(CCNC(=O)c1ccco1)Nc1nc(-c2ccccc2)cs1	–	·	·	–	–	–	·
O=C(CNS(=O)(=O)c1ccccc1F)NNC(=O)c1ccc(Br)cc1	–	·	·	–	–	–	·
CC(C)(C)OC(=O)C[C@H]1C/C=C\C[C@@H](CC(=O)N(CCO)Cc2ccccc2)C(=O)NC[C@@H](c2ccccc2)OC1=O	–	·	·	–	–	–	·
COc1ccc(CC(=O)NNC(=O)c2cc(C)[nH]n2)cc1	–	·	·	–	–	–	·
CC(C)CC(=O)Nc1ccc(C(=O)NNC(=S)NC(=O)C2CCCCC2)cc1	–	–	–	–	–	2.6	–
CC(=O)N1c2ccc(S(=O)(=O)N3CCC(C(=O)Nc4cccc(Cl)c4)CC3)cc2CC1C (stereo not drawn)	–	·	·	–	–	2	–
CC(C)(C)OC(=O)NCCCCCNC(=O)c1[nH]cnc1C(=O)Nc1ccon1	–	·	·	–	–	2	–
SMILES	hIAP block	bIAP inhibitor	bIAP activator	mIAP inh	mIAP activ	hIAP activ	hIAP act conf
CCC(C(=O)NC1CCCC1)N(Cc1cccs1)C(=O)Cn1nnc(-c2ccc(OC)c(OC)c2)n1 (stereo not drawn)	–	–	–	–	2.1	–	·
Cc1cc(-n2c(SCC(=O)Nc3ccc(F)c(F)c3)nc3n[nH]c(C)c3c2=N)ccc1Cl	–	·	·	–	–	2.1	–
COc1ccc(CNCc2cccc(Oc3ccccc3)c2)cc1	–	–	–	–	–	–	·
CC(NS(=O)(=O)c1ccc(Br)cc1)C(=O)Nc1nc2ccccc2[nH]1 (stereo not drawn)	–	·	·	–	–	2.12	–
Cc1ccc(NS(=O)(=O)c2ccc3[nH]c(=O)oc3c2)cc1Cl	–	·	·	–	–	–	·
O=C(NC1CCCC1)c1ccc2c(c1)N(Cc1ccc(F)cc1)CCS2	39	·	·	–	–	–	–
